Measured values from PubChem BioAssay AID504504 (Broad Institute, 2011).
Inconclusive results are not listed. The source made the active and inactive calls.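 How the source made its calls: active means growth-lowering compounds whose fitted AC50 is at most ten times their top valid dose; inconclusive means flat fit with 30 to 70% inhibition, or unreliable fit; inactive means the rest.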

Legend:
[1] = system: C. albicans CaCi-8 + fluconazole, Alamar Blue growth, 48 h; assay: antifungal activity against resistant Candida strain – CaCi-8, with fluconazole, powder samples, set 10, dose response (AID 504504)
Outline: (§1)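 Probe or stimulus: fluconazole 8 µg/mL; Assay system: Candida albicans CaCi-8, a fluconazole-resistant clinical strain; Amount: inoculum OD600 0.00015; Medium: defined RPMI 1640 medium with MOPS, glucose, uridine; Schedule: 48 h at 37 °C, then dye 2 h RT; Detection: Alamar Blue fluorescence, excitation 544 nm, emission 590 nm.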

[2] = as above; conditions: C. albicans CaCi-8 + fluconazole, Alamar Blue growth, 48 h; at 26 µM (top of the series)
Outline: as §1

Row | Compound | AC50 [1] | activity change, negative = growth inhibition [2]
1 | c1ccc(-c2nn(Cc3nnco3)c3ccccc23)cc1 | 21.8 µM | 
2 | COC(=O)Cn1nc(-c2cscn2)c2ccccc21 | 18.3 µM | 
3 | O=C(O)Cn1c2ccccc2c2nc3n(c(=O)c21)CCS3 |  | -4.73% (inactive)
4 | COC(=O)Cn1nc(C2CCCCC2)c2ccccc21 | 3.44 µM | 
5 | CC1(O)CN(C(=O)Cn2c3ccccc3c3nc4n(c(=O)c32)CCS4)C1 | > 26 µM (inactive) | 
6 | O=C(Cn1c2ccccc2c2nc3n(c(=O)c21)CCS3)N1CC=CC1 | 2.02 µM | 
7 | O=C(Cn1c2ccc(F)cc2c2nc3n(c(=O)c21)CCS3)N1CCCC1 |  | 15.4% (inactive)
8 | CC1CCN(CCn2c3ccccc3c3nc4n(c(=O)c32)CCS4)CC1 |  | -17.5% (inactive)
9 | O=C(Cn1c2ccc(F)cc2c2nc3n(c(=O)c21)CCS3)N1CCC(F)(F)CC1 |  | 60.6% (inactive)
10 | COC(=O)n1nc(-c2ccccc2)c2ccccc21 |  | 11.4% (inactive)
11 | O=C(Cn1c2ccccc2c2nc3n(c(=O)c21)CCS3)N1CCCCC1 | 2.17 µM | 
12 | CCc1nn(CC(=O)OC)c2ccccc12 |  | -7.82% (inactive)
13 | O=C(Cn1c2ccc(F)cc2c2nc3n(c(=O)c21)CCS3)N1CC=CC1 |  | 65% (inactive)
14 | COC(=O)Cn1nc(C(C)(C)C)c2ccccc21 |  | -4.79% (inactive)
15 | O=C(Cn1c2ccccc2c2nc3n(c(=O)c21)CCS3)N1CCCC1 | 1.97 µM | 
16 | COC(=O)Cn1nc(-c2cccc(C)c2)c2ccccc21 | 0.702 µM | 
17 | COC(=O)Cn1nc(C2CC2)c2ccccc21 |  | -23.8% (inactive)
18 | COC(=O)Cn1c2ccc(F)cc2c2nc3n(c(=O)c21)CCS3 | 2.99 µM | 
19 | COC(=O)Cn1nc(-c2cccc(OC)c2)c2ccccc21 | 0.607 µM | 
20 | COC(=O)Cn1nc(-c2cccc(F)c2)c2ccccc21 | 1.84 µM | 
21 | O=C(O)Cn1c2ccc(F)cc2c2nc3n(c(=O)c21)CCS3 |  | -8.94% (inactive)
22 | COC(=O)Cn1nc(-c2cnco2)c2ccccc21 |  | -17.4% (inactive)
23 | O=C(Cn1c2ccccc2c2nc3n(c(=O)c21)CCS3)N1CCC(F)(F)C1 | 6.69 µM | 
24 | O=C(Cn1c2ccc(F)cc2c2nc3n(c(=O)c21)CCS3)N1CCC(F)(F)C1 |  | 32% (inactive)
